# Assay outcomes (PubChem)
# Hits are enriched below; roughly 1.9% of the tested compounds scored in any of these assays.
# CXCR6 block = CXCR6 receptor inhibitors, primary screen, cell-based, beta-arrestin, luminescence, CHO-K1 PathHunter, 1536-well; inhibition, % at 20 µM; AID 602244, 2012; 0.36% of 360,000 active; in the data active = inhibition above about 34%, passing the limit was not always enough;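 note: antagonist mode with CXCL16 agonist at 10 nM final; 0% = 10 nM CXCL16 with DMSO and 100% = unstimulated wells without agonist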
# APJ antag = antagonists of human apelin receptor APJ, primary screen, CHO-K1 cells, beta-arrestin complementation, luminescence; inhibition, % at 20 µM; AID 2521, 2010; 0.32% of 330,000 active; P35414;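 active = inhibition above about 40% at 20 µM, limit read from the data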;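 note: cells challenged with 10 nM apelin-13 agonist together with compound; plate controls were apelin-13 plus DMSO wells for no effect and DMSO wells lacking apelin-13 for full effect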
# APJ ag = agonists of human apelin receptor APJ, primary screen, CHO-K1 cells, PathHunter beta-arrestin, luminescence; P35414; 0% DMSO wells, 100% apelin; activation, % at 20 µM; 0.11% of 330,000 active; AID 2520, 2010;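 active = activation more than six SD over the plate average, tested at 20 µM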;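 note: 0% = DMSO alone and 100% = apelin-13 at 10 nM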
#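 Test system: CHO-K1 APJ beta-arrestin complementation cell line. Amount: cell density 1000 per well. Controls: DMSO negative, 10 nM Apelin-13 positive. Signal: luminescent beta-gal fragment complementation, chemiluminescent substrate. Read-out basis: agonist-driven arrestin binding to APJ. Timing: compound stimulation 90 min at 25 °C, detection 60 min.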
# H9c2 TAG inh = inhibitors of triacylglycerol accumulation, primary screen, cell-based, uHTS, fluorescence, H9c2. 0.66% of 230,000 active. AID 651582, 2012. inhibition, % at 12.5 µM. H9c2 cells, Nile Red lipid (TAG) fluorescence; cells loaded with 200 µM oleic acid;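 active = pattern-corrected inhibition of lipid staining of at least 50% with the nuclear-stain viability signal not falling by more than 50%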;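 note: 0% = DMSO wells and 100% = triacsin C control wells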
# CCR6 antag = CCR6 receptor antagonists, primary screen, cell-based, CHO-K1, luminescence, beta-arrestin, uHTS; C-C chemokine receptor type 6 (Homo sapiens), P51684; 0.49% of 340,000 active; CHO-K1 CCR6 PathHunter beta-arrestin, CCL20-stimulated; inhibition, % at 20 µM;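 active = compounds whose inhibition of the agonist-driven luminescence signal at 20 µM reaches about 50%, limit read from the data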;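 note: cells stimulated with CCL20 at 14 nM final; plate controls were DMSO with CCL20 for no effect and DMSO without agonist for full effect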
# Target sequence (P51684 whole entry, looked up): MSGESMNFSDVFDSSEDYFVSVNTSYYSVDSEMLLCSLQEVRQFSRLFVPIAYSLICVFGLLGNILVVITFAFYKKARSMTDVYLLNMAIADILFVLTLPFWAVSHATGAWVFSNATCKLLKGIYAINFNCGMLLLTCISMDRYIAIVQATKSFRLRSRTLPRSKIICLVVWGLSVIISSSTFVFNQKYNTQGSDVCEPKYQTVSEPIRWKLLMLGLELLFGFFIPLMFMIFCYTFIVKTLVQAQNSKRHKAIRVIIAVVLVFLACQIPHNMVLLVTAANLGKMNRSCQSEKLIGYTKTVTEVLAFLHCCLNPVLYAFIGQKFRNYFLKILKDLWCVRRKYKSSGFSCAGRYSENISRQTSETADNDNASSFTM
# EBI2 block = EBI2 receptor antagonists, beta-arrestin recruitment, primary screen, cell-based, luminescence, 7a,25-OHC stimulation, uHTS; inhibition, % at 5 µM; AID 651636, 2012; 7a,25-OHC stimulated; 0.81% of 360,000 active; G-protein coupled receptor 183 (Homo sapiens), P32249; in the data active = inhibition above about 38%;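 note: enzyme fragment complementation signal reports receptor beta-arrestin coupling in cells; 0% = agonist plus DMSO wells and 100% = wells without agonist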
# Numbers without * were called inactive; · = not tested or not shown.
SMILES,CXCR6 block,APJ antag,APJ ag,H9c2 TAG inh,CCR6 antag,EBI2 block
O=[N+]([O-])c1ccc(O)c(N=Cc2sc3ccccc3c2O)c1,20,·,·,·,54*,35
CC(=O)OC[C@]12CC[C@H]3[C@@](C)(CC[C@H]4C(C)(C)CCC[C@]34C)[C@@H]1CC(C1=CC(=O)OC1O)O2 (some centres undefined),39,·,·,·,·,87*
Cc1ccc(NN2C(=O)C=C(c3ccc(Cl)cc3)C2=O)cc1,0,-12,4,-2,12,46*
CCSC1(SCC)N=C(N)C2(C#N)C(c3ccc(F)cc3)C12C#N (centres undefined),67*,17,-4,14,37,-15
COc1ccc(OCC(=O)N/N=C(\C)c2ccc(-n3ccnc3)cc2)cc1,-3,-8,-1,·,-18,-7
OC(CNCCc1ccc(C(F)(F)F)cc1)COC(c1ccccc1)c1ccccc1 (centres undefined),32,-27,-1,·,60*,20
O=C(CSc1nc2ccccc2[nH]1)Nc1nc(-c2cccc(Br)c2)cs1,-1,3,-2,·,-4,-4
CC(C)Oc1ccc(/C=N/NC(=O)C(CSCc2ccccc2)NC(=O)c2ccc([N+](=O)[O-])cc2)cc1 (centres undefined),-5,-18,-2,54*,2,14
N=c1n(Cc2ccc(Cl)cc2)c2ccccc2n1CC(O)COc1ccccc1 (centres undefined),-21,-6,15*,73*,-3,-4
CCOc1cc(/C=C2\C(=O)ON=C2C)ccc1OCc1ccccc1,-33,-20,9.7*,-14,-19,6
COc1ccc([C@H]2C[C@@H](O)[C@H](n3cc(COC(=O)c4ccccc4)nn3)CN2C(=O)c2cccs2)cc1,-1,·,·,5,·,-4
Cc1[nH]c2ccccc2c1/C=N/Nc1ccccc1[N+](=O)[O-],29,43*,-8,60*,39,6
O=C(C1=C(O)C(=O)N(CCN2CCOCC2)C1c1cccc(O)c1)c1cc2ccccc2o1 (centres undefined),-2,24,-2,-6,7,5
N#Cc1nc(-c2ccc(OCc3ccc(Cl)cc3)cc2)oc1N1CCC(C(N)=O)CC1,2,6,-2,·,11,-5
Clc1ccc(-c2cn3c(n2)-c2ccccc2C3)cc1Cl,0,-9,-3,·,6,57*
CCC1(CC)Cc2ccccc2-c2nc(NN)[nH]c(=O)c21,29,14,-7,-7,50*,3
Cc1ccc(S(=O)(=O)NC(=O)Nc2ccc(N(C)C)cc2)cc1,-1,-65,9,60*,-9,7
COc1cc(/C=C2/C(=O)NN(c3ccc(C)c(Cl)c3)C2=O)cc([N+](=O)[O-])c1O,37,37,-6,·,42,5
O=C1C2CC3N1CCC31c3ccccc3-n3c1c2ccc3=O (centres undefined),2,·,·,13,2,-6
O=[N+]([O-])c1cc(O)c2ncccc2c1,·,-58,3,·,54*,·
Cc1cccc(C)c1NC(=O)C1(C)CSCC(=O)N1Cc1ccco1 (centres undefined),·,·,·,·,·,4
CCOC(=O)c1c(SCCN2CCCCC2)n(-c2ccccc2)c(=S)n(-c2ccccc2)c1=O,86*,·,·,28,99*,9
Cc1ccc(-n2sc3ccccc3c2=O)cc1,0,-33,1,·,52*,10
CCN1C(=O)C2CCCCN2c2ccc(C(=O)NCCOC)cc21 (centres undefined),0,4,-2,·,6,-6
CC(O)[C@H]1CNC(=O)C(=O)N1CC1(c2ccccc2)CC1 (some centres undefined),-4,-8,-6,16,3,-7
SMILES,CXCR6 block,APJ antag,APJ ag,H9c2 TAG inh,CCR6 antag,EBI2 block
CCc1nc2ccc(C(=O)N3CCN(c4cccc(OC)c4)CC3)cc2nc1CC,5,10,-4,·,14,-3
CC(C)(C)OC(=O)N[C@H]1C=C[C@@H](OC(=O)CC(=O)OCC(F)(F)F)C1,-10,·,·,5,3,-10
Cc1ccc(C2=CC(=O)C[C@H](c3ccc(Cl)cc3)C2)cc1,-3,-8,-5,-27,24,74*
CCN(CC)S(=O)(=O)c1ccc2c(c1)C(=NO)c1cc(S(=O)(=O)N(CC)CC)ccc1-2,22,18,-7,53*,39,50*
C=C(C)CSc1nc2sc3c(c2c(=O)n1-c1ccc(C)cc1)CCN(C)C3,3,7,-1,·,3,-2
Cc1nc(N2CCN(Cc3ccc4c(c3)OCO4)CC2)c2oc3ccccc3c2n1,-2,·,·,-15,7,24
COc1ccccc1-c1cc(C(=O)NC2CCN(C)CC2)c2ccc(Cl)c(C)c2n1,-2,29,-3,103*,32,-12
COc1cc(/C=C/C(=O)OCC(=O)Nc2cc(S(=O)(=O)N3CCCC3)ccc2Cl)cc(OC)c1OC,2,5,-1,-3,14,13
COc1ccc(C(=O)Nc2nc3ccccc3s2)c(OC)c1,3,6,-2,·,5,50*
CCCOCc1ccc(O)c2ncccc12,13,-16,-2,105,7,46*
O=C(Cn1sc2ccccc2c1=O)NC12CC3CC(CC(C3)C1)C2,41*,3,8,17,29,32
COc1ccccc1N1CCN(C(=O)C2c3ccccc3Oc3ccccc32)CC1,5,3,-7,57*,41,20
COc1cc(/C=c2\sc3n(c2=O)CCCN=3)ccc1O,7,11,2,11,3,-3
N#Cc1ccccc1NC(=O)COC(=O)CN1C(=O)C2CCCCC2C1=O (centres undefined),-5,6,-8,0,-9,-6
O=C1NC(=S)S/C1=C/c1ccc(N2CCOCC2)o1,20,-1,-1,·,62*,0
Cc1cc(C)cc(C(=O)N2CC(=O)Nc3ccccc32)c1,-10,-7,-1,55*,-4,-23
COC(=O)c1ccc(NC(=S)NC(=O)c2cc(-c3ccccc3)nc3ccccc23)cc1,30,35,0,2,53*,22
COc1cc(-c2noc(C)c2C#Cc2ccccn2)cc(OC)c1OC,-10,9,5,70*,16,-4
O=C1C=C(c2cccc3c2Oc2ccccc2S3)C[C@@H](c2ccc(Cl)cc2)C1,4,18,2,-1,7,14
CCOC(=O)N1CCN(S(=O)(=O)N2CCCC(C(=O)NCc3ccc(C)cc3)C2)CC1 (centres undefined),-11,·,·,13,·,-1
Cc1ccc(C)c(CSC2=NCCN2S(=O)(=O)c2ccccc2)c1,2,1,-4,-2,12,6
CCC(=O)NC1=C(Cl)C(=O)C(NC(=O)CC)=C(Cl)C1=O,84*,-26,6,·,·,-16
Cc1c(C(=O)OCC2CCCO2)[nH]c2c1C(=O)CC(c1ccco1)C2 (centres undefined),-4,7,2,56*,20,-9
Cc1ccc2cc3c(N)c(C(=O)N4CC(=O)Nc5ccccc54)sc3nc2c1,·,98*,-20,·,·,·
Cc1cc(C)n(-c2nc(Nc3ccccc3)nc(-n3nc(C)cc3C)n2)n1,-3,13,-5,·,3,1
O=C1[C@@H]2Cc3c([nH]c4ccccc34)C(c3cccc([N+](=O)[O-])c3)N2C(=O)CN1CCCO (some centres undefined),33,36,-7,·,51*,10
COc1cc(Br)cc(/C=C/c2ccc3cccc(O)c3n2)c1O,11,-6,-3,·,21,-12
Cc1nc2ccc(Cl)cc2c(-c2ccccc2)c1C(=O)N(C)C,1,17,1,·,11,-7
